Screening results as filed in PubChem.
MEKK2 WT-MEK5: raises or lowers MEK5 binding to wildtype human MEKK2 PB1 domain | bead flow cytometry, Alexa488-MEK5 binding to MEKK2 WT; actives lie on both sides | binding response (% of control), % at 10 µM | hit rate 1.1% among 290,000; in the data active = binding response below about 67% or above about 130%
Arr AP2 block: blocks beta-arrestin peptide binding to AP2 adaptin. inhibition, % at 10 µM. hit rate 0.31% among 340,000. FITC-arrestin peptide / GST-AP2 beads, flow cytometry; AP2 beta2 appendage carries R879A mutation;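 active = inhibition above a set limit, near 3 SD of compounds lacking own fluorescence, cut at about 54% in these data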;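 note: plate controls were DMSO wells for no effect and 5 µM unlabelled arrestin peptide for full effect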
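Test system: GST-tagged AP2 beta2-adaptin appendage (R879A) on 4 µm glutathione beads; also added: fluorescein-tagged arrestin peptide at 50 nM final; timing: 12 min plus 1 h, RT; signal: flow cytometry, FL1 (488/535 nm); read-out: percent drop in bead-associated FITC signal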
MEKK3 PB1 HTS: raises or lowers MEK5 binding to the human MEKK3 PB1 domain | Q99759 | bead-based flow cytometry, Alexa488-MEK5 binding to MEKK3; actives lie on both sides; 0 = blocked by unlabeled MEK5, 100 = vehicle | binding response (% of control), % at 10 µM | hit rate 1.4% among 290,000 | AID 1529;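 active = binding response more than 3 SD above or below the average of its plate-row segment, actives on both sides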;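 note: Alexa488 bead fluorescence after subtracting the streptavidin-only scavenger bead signal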
Target sequence (Q99759 whole entry, looked up, the tested form may be a part): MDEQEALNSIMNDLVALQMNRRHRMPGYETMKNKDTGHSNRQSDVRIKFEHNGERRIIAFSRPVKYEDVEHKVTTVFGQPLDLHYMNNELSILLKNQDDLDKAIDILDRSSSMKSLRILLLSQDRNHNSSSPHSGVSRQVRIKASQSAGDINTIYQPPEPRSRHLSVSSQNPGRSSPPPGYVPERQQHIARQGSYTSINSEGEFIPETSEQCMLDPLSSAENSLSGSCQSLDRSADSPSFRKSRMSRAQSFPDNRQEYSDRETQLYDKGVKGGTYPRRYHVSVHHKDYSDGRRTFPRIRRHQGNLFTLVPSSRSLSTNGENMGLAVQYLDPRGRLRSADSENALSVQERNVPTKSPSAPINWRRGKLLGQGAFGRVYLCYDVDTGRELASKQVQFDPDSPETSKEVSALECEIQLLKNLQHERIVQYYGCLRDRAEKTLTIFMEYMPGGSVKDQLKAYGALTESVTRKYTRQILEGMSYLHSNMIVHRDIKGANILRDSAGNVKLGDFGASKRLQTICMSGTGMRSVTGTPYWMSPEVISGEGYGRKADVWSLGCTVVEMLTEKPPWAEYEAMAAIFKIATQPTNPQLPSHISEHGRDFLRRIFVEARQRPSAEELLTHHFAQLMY
MEKK2 mut-MEK5: signal of MEK5 binding to mutant human MEKK2 PB1 domain; bead flow cytometry, Alexa488-MEK5 binding to MEKK2 mutant; percent response, % at 10 µM; hit rate 0.35% among 290,000; in the data active = percent response above about 24%, passing the limit was not always enough
The depositor's hits bear a star; . = no result given; [ ] = dose if it differs, or a comment. A selection: hits, their analogues and other compounds. The true share with any hit is near 2.3%.

SMILES | MEKK2 WT-MEK5 | Arr AP2 block | MEKK3 PB1 HTS | MEKK2 mut-MEK5
CCOC(=O)c1c(C)nc2cc(C)cc(C)n12 | 105 | -9 | 104 | 2
CC1(c2nnc(-c3cccc(Cl)c3)o2)CC(c2ccccc2F)=NO1 (stereo not given) | 107 | 0 | 107 | 7
CN(C(=O)c1cccc(NC(=O)Cc2cccc(NC(=O)C3CCN(C(=O)c4ccccc4)CC3)c2)c1)C1CC1 | . | 6 | . | .
O=C1NN(c2cccc(Br)c2)C(=O)/C1=C/c1ccc(-c2cc([N+](=O)[O-])ccc2O)o1 | 29*[inhibitor] | 2 | 36*[inhibitor] | -15
Cc1ccc(NC(=O)C2CC(=O)Nc3ncnn32)c(C)c1 (stereo not given) | 95 | 9 | 97 | -5
O=C(CN1C(=O)C(=O)N(C2CCCC2)C1=O)Nc1ccc([N+](=O)[O-])cc1 | . | 1 | . | .
O=c1c(=NNc2ccccc2Cl)c(=O)c2ccccc12 | 88 | -5 | 77*[inhibitor] | -12
O=C(CC1CS(=O)(=O)CC1CC(=O)Nc1ccc2c(c1)OCCO2)Nc1ccc2c(c1)OCCO2 (stereo not given) | 97 | 9 | 103 | -4
COc1cccc2cc(-c3nc(-c4cccs4)cs3)c(=O)oc12 | 71 | 99* | 98 | -10
CCOc1cc(NC(=S)NCC2CCCO2)c(OCC)cc1NC(=O)c1ccccc1C (stereo not given) | 98 | 6 | 103 | -3
COc1ccc(C)c2sc(N(CCN(C)C)C(=O)c3ccc4ccccc4c3)nc12 | 145* | 29 | 105 | 24*
C[C@H]1NS(=O)(=O)c2ccc(Br)cc2O[C@H]1c1ccccc1 | . | 6 | . | .
Cc1ccccc1C(=O)/C=C1/SCC(=O)N1C | 96 | 8 | 101 | -6
COc1ccc(/C=N/NC(=O)CCn2cnc(-c3ccccc3)c2-c2ccccc2)cc1 | 106 | -2 | 150* | 2
C=C(C)CC(NCCc1ccccc1)c1ccco1 (stereo not given) | 164* | -5 | 98 | -15
COC(=O)CCC(=O)OC1(C)C(=O)C2=CN(c3ccc(OC)cc3)C(c3ccc(OC)cc3)=CC2=C(Br)C1=O (stereo not given) | -6.0* | 23 | 87 | -1
Cc1cc(NC(=O)CN2C(=O)NC(C)(c3ccccc3)C2=O)no1 (stereo not given) | 97 | 6 | 99 | -1
COc1ccc2sc(N(CCCN(C)C)C(=O)c3ccc(S(=O)(=O)N4CCc5ccccc5C4)cc3)nc2c1 | . | -13 | . | .
N#C/C(C(=O)c1ccccc1)=C1/SC=C(N)N1c1ccccc1 | 4.0*[inhibitor] | . | 2.0*[inhibitor] | -30
COCCN1C=C2C(=O)C(C)(OC(=O)CCC(=O)OC)C(=O)C(Br)=C2C=C1c1ccc(OC)cc1 (stereo not given) | 96 | 25 | 97 | 1
CCN(CC)CCNC(=O)c1ccc(NC(=O)c2cn(-c3ccc(F)cc3)nc2-c2cccc(OC)c2)cc1 | 222* | 1 | 108 | 51*
Cn1cc(CN2CCCC(C(=O)Nc3cccc(-c4cc5ccccc5[nH]4)c3)C2)cn1 (stereo not given) | 175* | 4 | 110 | 30*
CC(=O)CSc1nnc(-c2ccco2)n1-c1ccccc1 | 97 | 9 | 98 | -3
c1cc(N2CCCC2)ccc1C(c1nnnn1C1CCCCC1)N1CCOCC1 (stereo not given) | -5.0* | 6 | 96 | 2
COC(=O)CCC(C)C1CCC2C3CCC4CC(O)CCC4(C)C3CC(O)C12C (stereo not given) | . | 22 | . | .
SMILES | MEKK2 WT-MEK5 | Arr AP2 block | MEKK3 PB1 HTS | MEKK2 mut-MEK5
O=C(N/C=C/c1ccco1)Nc1cccc(Cl)c1 | 22* | 25 | 127 | 45
Cc1ccccc1NS(=O)(=O)c1ccc(C(=O)NCCCN2CCCC2=O)cc1 | . | -10 | . | .
COc1ccc(NC(=O)CS(=O)CC(=O)Nc2cccnc2)cc1 (stereo not given) | 100 | 6 | 102 | 8
O=C(O)CCCN1C(=O)/C(=C\c2ccc(-c3nc4ccccc4s3)o2)SC1=S | 41*[inhibitor] | 24 | 68 | -20
Cc1ccc(Nc2nc(N/N=C/c3c[nH]c4ccccc34)nc(N3CCOCC3)n2)cc1 | 121 | 1 | 145* | 2
COc1ccc(C(=O)Nc2ccc(NC(=O)Cc3ccccc3)cn2)cc1 | 99 | 13 | 101 | 3
COc1ccc(CCNC(=O)CCN2C(=O)COc3ccc(C)cc32)cc1OC | 107 | 15 | 105 | 8
CCOc1ccccc1CN1CCNC(=O)C1CC(=O)N(C)C1CCOCC1 (stereo not given) | 102 | 5 | 100 | 4
Cc1ccccc1C(=O)Nc1ccc(C(=O)N/N=C/c2ccc(O)cc2)cc1 | 59*[inhibitor] | 13 | 92 | -22
